Data from ChEMBL document CHEMBL5532699, “Design, docking optimization, and evaluation of biotin-PEG4-1,8-naphthalimide as a potent and safe antitumor agent with dual targeting of ferroptosis and DNA” (RSC Med Chem, 2024).
The source made the active and inactive calls. The rule behind the calls is not given here.

Columns and labels:
MGC-803 [1] = assay: Induction of ferroptosis in human MGC-803 cells assessed as accumulation of intracellular ROS level by measuring increase in red fluorescence intensity at 25 to 50 uM incubated for 24 hrs by DHE staining based confocal microscopic analysis; type: functional, cell-based; conditions: dose 25-50 µM
MGC-803 [2] = assay: Antiproliferative activity against human MGC-803 cells incubated for 48 hrs by MTT assay; type: functional, cell-based; conditions: MGC-803, 48 h
Procedure, shortened: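 Cells kept as monolayers in DMEM with 10% FBS, streptomycin and penicillin, 37°C, 5% CO₂. Exponentially growing cells seeded in 96-well plates, exposed 48 h, then MTT (10 mg/mL stock) for 4 h at 37°C. Medium removed, formazan dissolved in DMSO, OD read at 490 nm. Five wells per condition; each cell line run three times.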

IC50 (MGC-803 [2]): > 50 µM
Structure (SMILES): CN(C)CCN1C(=O)c2cccc3c(N4CCN(C(=O)CCOCCOCCOCCOCCNC(=O)CCCCC5SCC6NC(=O)NC65)CC4)ccc(c23)C1=O (configuration not stated)
Activity (MGC-803 [1]): Active
